From ChEMBL document CHEMBL3525979, “Combined contributions of impaired hepatic CYP2C11 and intestinal breast cancer resistance protein activities and expression to increased oral glibenclamide exposure in rats with streptozotocin-induced diabetes mellitus” (Drug Metab Dispos, 2012) come the findings set out here.

The nature of data set [1]: Cmax in Sprague-Dawley rat model of streptozotocin-induced diabetes mellitus at 10 mg/kg, po by HPLC method. It counts as ADME, organism-based. Also on record: dose 10 mg/kg, route oral. To be noted: in vivo. The procedure, abridged:
(§1)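 Sprague-Dawley rats: diabetes induced by STZ 65 mg/kg i.p. in citrate buffer pH 4.5 (fasting glucose >11.1 mM at day 7). Insulin group received protamine zinc insulin 5 U/kg s.c. twice daily for 4 weeks. On day 35, overnight-fasted rats got GLB 10 mg/kg orally in 0.5% CMC-Na. Plasma GLB measured by HPLC with fluorescence detection (ex 308/em 360 nm). Non-compartmental analysis; n=6-7.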

Data set [2] in a line: AUC (0 to infinity) in normal Sprague-Dawley rat at 10 mg/kg, po by HPLC method. As to conditions: plasma; call rule not given here. More on the design: time infinity, dose 10 mg/kg, route oral. Type of data set: ADME, organism-based. The procedure, abridged: as §1
The nature of data set [3]: AUC (0 to infinity) in Sprague-Dawley rat model of streptozotocin-induced diabetes mellitus at 10 mg/kg, po by HPLC method. More on the design: time infinity, dose 10 mg/kg, route oral. Type of data set: ADME, organism-based. To be noted: in vivo. In outline: as §1
The nature of data set [4]: AUC (0 to infinity) in insulin treated Sprague-Dawley rat model of streptozotocin-induced diabetes mellitus at 10 mg/kg, po by HPLC method. Type of data set: ADME, organism-based. Also on record: dose 10 mg/kg, route oral, time infinity. To be noted: in vivo. The procedure, abridged:
as §1

Data set [5] in a line: AUC (0 to t) in normal Sprague-Dawley rat at 10 mg/kg, po by HPLC method. It counts as ADME, organism-based. Also on record: dose 10 mg/kg, route oral. As to conditions: plasma. In outline: as §1
Data set [6] in a line: AUC (0 to t) in Sprague-Dawley rat model of streptozotocin-induced diabetes mellitus at 10 mg/kg, po by HPLC method. Type of data set: ADME, organism-based. Also on record: dose 10 mg/kg, route oral. To be noted: in vivo. In outline: as §1
A short description of data set [7]: AUC (0 to t) in insulin treated Sprague-Dawley rat model of streptozotocin-induced diabetes mellitus at 10 mg/kg, po by HPLC method. It counts as ADME, organism-based. Also on record: dose 10 mg/kg, route oral. To be noted: in vivo. The procedure, abridged: as §1
The nature of data set [8]: Terminal elimination half life in normal Sprague-Dawley rat at 10 mg/kg, po by HPLC method. Type of data set: ADME, organism-based. As to conditions: in vivo, read-out: beta t1/2 (converted). More on the design: dose 10 mg/kg, route oral. In outline: (§2)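 Rats given STZ 65 mg/kg i.p. in citrate buffer pH 4.5 (controls got buffer); diabetic if fasting glucose >11.1 mM at day 7; insulin group got protamine zinc insulin 5 U/kg s.c. twice daily for 4 weeks. On day 35, overnight-fasted rats dosed orally with 10 mg/kg in 0.5% CMC-Na; plasma by ethyl acetate extraction, HPLC fluorescence (ex 308/em 360 nm); non-compartmental analysis; n=6-7, mean ± S.D.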

Data set [9] in a line: Terminal elimination half life in Sprague-Dawley rat model of streptozotocin-induced diabetes mellitus at 10 mg/kg, po by HPLC method. Type of data set: ADME, organism-based. Also on record: dose 10 mg/kg, route oral. As to conditions: in vivo, read-out: beta t1/2 (converted). In outline: as §2
Data set [10] can be described thus: Terminal elimination half life in insulin treated Sprague-Dawley rat model of streptozotocin-induced diabetes mellitus at 10 mg/kg, po by HPLC method. Also on record: dose 10 mg/kg, route oral. Type of data set: ADME, organism-based. As to conditions: in vivo, read-out: beta t1/2 (converted). In outline:
as §2

Data set [11] is described as follows: Mean residence time in normal Sprague-Dawley rat at 10 mg/kg, po by HPLC method. Type of data set: ADME, organism-based. More on the design: dose 10 mg/kg, route oral. As to conditions: in vivo. The procedure, abridged: as §1
The nature of data set [12]: Mean residence time in Sprague-Dawley rat model of streptozotocin-induced diabetes mellitus at 10 mg/kg, po by HPLC method. To be noted: in vivo. More on the design: dose 10 mg/kg, route oral. It counts as ADME, organism-based. In outline:
as §1

Data set [13] can be described thus: Mean residence time in insulin treated Sprague-Dawley rat model of streptozotocin-induced diabetes mellitus at 10 mg/kg, po by HPLC method. Type of data set: ADME, organism-based. More on the design: dose 10 mg/kg, route oral. To be noted: in vivo. The procedure, abridged:
as §1

Data set [14] deals with Jejunum. Kind of data set: Drug absorption in streptozotocin-induced diabetes mellitus Sprague-Dawley rat jejunum at 10 ug/ml after 30 mins of in situ single-pass perfusion relative to normal rat. It counts as ADME, tissue-based. As to conditions: in vivo, 0.5 h. In outline:
(§3)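 In situ single-pass jejunal perfusion in anaesthetized control and STZ-diabetic rats. The segment was preperfused with 0.9% saline at 0.2 mL/min, 37 °C, for 20 min, then perfused with K-H buffer containing GLB 10 μg/mL. Effluent was collected at 15-min intervals after a 30-min steady state. Cumulative absorption was calculated from GLB loss (HPLC); n=5.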

The subject of data set [15] is Jejunum. Kind of data set: Drug absorption in streptozotocin-induced diabetes mellitus Sprague-Dawley rat jejunum at 10 ug/ml after 120 mins of in situ single-pass perfusion relative to normal rat. It counts as ADME, tissue-based. To be noted: in vivo, 2 h. In outline:
as §3

For data set [16], the system named is Jejunum. Kind of data set: Drug absorption in normal Sprague-Dawley rat jejunum at 10 ug/ml in presence of 50 to 200 uM BCRP inhibitor novobiocin. It counts as ADME, tissue-based. As to conditions: in vivo. In outline:
(§4)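 Normal rats underwent in situ single-pass jejunal perfusion: saline preperfusion at 0.2 mL/min, 37 °C, for 20 min, then K-H buffer with GLB 10 μg/mL with or without novobiocin 50 or 200 μM. Effluent was collected every 15 min. Peff (cm/min) was calculated from GLB loss and the absorptive area of the segment; n=5.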

Data set [17] deals with Jejunum. Kind of data set: Drug absorption in normal Sprague-Dawley rat jejunum assessed as 200 uM BCRP inhibitor novobiocin-mediated increase in apparent effective permeability at 10 ug/ml measured at 45 mins of perfusion. More on the design: scale not given: the % may be the effect or the level left. To be noted: 0.75 h. It counts as ADME, tissue-based. The procedure, abridged: as §4

Data set [18] has as its system Jejunum. Kind of data set: Drug absorption in normal Sprague-Dawley rat jejunum assessed as 200 uM BCRP inhibitor novobiocin-mediated increase in apparent effective permeability at 10 ug/ml measured at 90 mins of perfusion. Type of data set: ADME, tissue-based. More on the design: scale not given: the % may be the effect or the level left. As to conditions: 1.5 h. The procedure, abridged:
as §4

The nature of data set [19]: Oral clearance in normal Sprague-Dawley rat at 10 mg/kg, po by HPLC method. It counts as ADME, organism-based. More on the design: dose 10 mg/kg, route oral. To be noted: in vivo. In outline: as §2
Data set [20] is described as follows: Oral clearance in Sprague-Dawley rat model of streptozotocin-induced diabetes mellitus at 10 mg/kg, po by HPLC method. It counts as ADME, organism-based. Also on record: dose 10 mg/kg, route oral. To be noted: in vivo. The procedure, abridged:
as §1

Data set [21] in a line: Oral clearance in insulin treated Sprague-Dawley rat model of streptozotocin-induced diabetes mellitus at 10 mg/kg, po by HPLC method. Also on record: dose 10 mg/kg, route oral. As to conditions: in vivo. It counts as ADME, organism-based. The procedure, abridged:
as §2

Data set [22] in a line: Apparent oral volume of distribution in normal Sprague-Dawley rat at 10 mg/kg, po by HPLC method. To be noted: in vivo. It counts as ADME, organism-based. More on the design: dose 10 mg/kg, route oral. The procedure, abridged:
as §1

A short description of data set [23]: Apparent oral volume of distribution in Sprague-Dawley rat model of streptozotocin-induced diabetes mellitus at 10 mg/kg, po by HPLC method. Type of data set: ADME, organism-based. Also on record: dose 10 mg/kg, route oral. To be noted: in vivo. The procedure, abridged: as §1
Data set [24] can be described thus: Apparent oral volume of distribution in insulin treated Sprague-Dawley rat model of streptozotocin-induced diabetes mellitus at 10 mg/kg, po by HPLC method. To be noted: in vivo. It counts as ADME, organism-based. More on the design: dose 10 mg/kg, route oral. In outline:
as §1

Usually Cmax stands for the highest concentration seen after dosing. As a reminder, the CL/F is the apparent clearance, not corrected for the fraction that reaches the circulation. One may read the Vd/F as the volume of distribution divided by bioavailability. In turn, `COc1ccc(Cl)cc1C(=O)NCCc1ccc(S(=O)(=O)NC(=O)NC2CCCCC2)cc1` [GLYBURIDE] gave a Cmax in [1] of 1250 ng/mL. The values for the AUC(0-inf) in data set [2], in data set [3] and in [4] were 2610 ng·h/mL, 15200 ng·h/mL and 3000 ng·h/mL, respectively. For the same compound, the AUC(0-t) stood at 2350 ng·h/mL in [5], 13300 ng·h/mL in [6] and 2380 ng·h/mL in [7]. Also, the half-life in data set [8] is 273 min; in [9], 307 min; in data set [10] it was 491 min. The MRT turned out to be 7.23 h in data set [11], 9.28 h in [12] and 8.15 h in data set [13]. For the same compound, the Drug absorption in [14] is 35%; in data set [15], 42%; in data set [16] it was “Active”. Also, the Activity in [17] was 25%; in [18], 32%. In addition, the values for the CL/F in data set [19], in [20] and in data set [21] were 65.5 mL/min/kg, 12 mL/min/kg and 66.3 mL/min/kg, respectively. Further, the Vd/F in data set [22] is 25.7 L/kg; in data set [23] it was 6.36 L/kg; in data set [24], 36.8 L/kg.
